In PMC4846294 (Bioorganic & medicinal chemistry, 2016):
Entries after “also recorded” stand apart in the source; their conditions may differ. Like-named read-outs stand apart in the source and are kept apart here.

What was measured:
[1] = biological target: T1, LAP (from porcine kidney microsomes) (Sus scrofa, UniProt P15145); test: In vitro LAP cleavage assay; assay type: in vitro ADME; conditions: for Specific Activity of LAP: rate study; for Specific Activity of LAP / % Cleavage by LAP: pH 7.2, 37 °C; for % Cleavage by LAP: area ratio of parent drug and prodrug (HPLC); for Cleavage rate relative to corresponding serinamide analogue: glycinamide versus serinamide prodrug of the same isomer; for Cleavage with a large amount of LAP (in words): 1.5 units of LAP
T1 sequence (P15145 1-963): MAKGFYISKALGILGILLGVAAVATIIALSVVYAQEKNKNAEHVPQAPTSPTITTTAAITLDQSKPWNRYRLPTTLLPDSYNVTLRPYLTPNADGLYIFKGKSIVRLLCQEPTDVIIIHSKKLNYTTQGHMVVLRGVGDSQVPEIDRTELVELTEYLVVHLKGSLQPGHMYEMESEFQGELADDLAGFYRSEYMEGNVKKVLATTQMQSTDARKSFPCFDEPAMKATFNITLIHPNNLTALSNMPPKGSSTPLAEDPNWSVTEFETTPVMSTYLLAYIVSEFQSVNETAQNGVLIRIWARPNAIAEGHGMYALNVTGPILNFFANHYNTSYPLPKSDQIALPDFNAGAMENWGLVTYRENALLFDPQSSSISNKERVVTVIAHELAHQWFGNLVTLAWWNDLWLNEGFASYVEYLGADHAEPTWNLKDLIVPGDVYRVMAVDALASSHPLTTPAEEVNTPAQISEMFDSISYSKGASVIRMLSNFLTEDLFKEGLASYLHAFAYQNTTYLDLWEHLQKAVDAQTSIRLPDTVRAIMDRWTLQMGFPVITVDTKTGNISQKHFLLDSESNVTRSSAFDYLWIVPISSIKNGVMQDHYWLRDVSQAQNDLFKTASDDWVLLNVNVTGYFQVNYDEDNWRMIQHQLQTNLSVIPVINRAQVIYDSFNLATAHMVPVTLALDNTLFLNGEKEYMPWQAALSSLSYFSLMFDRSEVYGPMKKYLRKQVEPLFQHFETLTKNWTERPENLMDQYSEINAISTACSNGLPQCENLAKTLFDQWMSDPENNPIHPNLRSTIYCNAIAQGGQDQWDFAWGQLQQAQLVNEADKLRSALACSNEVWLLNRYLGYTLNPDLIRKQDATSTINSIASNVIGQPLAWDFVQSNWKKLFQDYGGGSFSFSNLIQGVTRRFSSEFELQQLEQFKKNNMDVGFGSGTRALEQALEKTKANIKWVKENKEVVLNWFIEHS

[2] = tested on: MDA-MB-231-luc human breast tumor; test: In vivo dynamic bioluminescence imaging; parameters: species or system SCID mice; conditions: for BLI signal compared with baseline (significance): 4 h and 24 h
[3] = tested on: human cancer cell lines [SK-OV-3 (ovarian), NCI-H460 (lung), and DU-145 (prostate)]; test: SRB cytotoxicity, stated across all three cell lines; assay type: cell-based; conditions: for GI50 values described in words: parent drugs, three cell lines
[4] = tested on: HUVECs; test: In vitro HUVEC tubule disruption assay; assay type: cell-based, human; conditions: for Disruption of capillary-like network of tubules (HUVECs): concentration of 0.1 μM; for Disruption of HUVEC tubular network on matrigel: concentration of 1.0 μM
Procedure, shortened: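 HUVECs (124,000 cells in M200 growth factors) plated on Matrigel (9.5 mg/mL) that had been pre-set 60 min at 37 °C; cells incubated 16 h at 37 °C to form tubule network. Test compound then added at 0.01, 0.1 or 1.0 μM. Network photographed, 9 fields/well, 40x objective.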

[5] = tested on: HUVECs; conditions: cited from earlier work
[6] = tested on: NCI-H460 (lung); test: SRB cytotoxicity assay, NCI-H460; assay type: cell-based, human; conditions: read-out: GI50 SRB Assay NCI-H460; 48 h treatment; average of n ≥ 3
[7] = tested on: DU-145 (prostate); test: SRB cytotoxicity assay, DU-145; assay type: cell-based, human; conditions: read-out: GI50 SRB Assay DU-145; 48 h treatment; average of n ≥ 3
[8] = tested on: SK-OV-3 (ovarian); test: SRB cytotoxicity assay, SK-OV-3; assay type: cell-based, human; conditions: read-out: GI50 SRB Assay SK-OV-3; 48 h treatment; average of n ≥ 3
[9] = tested on: tubulin; test: Colchicine binding assay; conditions: inhibitor 5 μM; 1.0 μM tubulin, 5.0 μM [3H]colchicine

COc1ccc(/C=C/c2cc(OC)c(OC)c(OC)c2)c(NC(=O)C(N)CO)c1.Cl (stereo in doubt) [Compound 17, (S,E)-2-amino-3-hydroxy-N-(5-methoxy-2-(3,4,5-trimethoxystyryl)phenyl)propanamide hydrochloride]
Cleavage by LAP (in words) [1]: effectively cleaved

COc1ccc(/C=C\c2cc(OC)c(OC)c(OC)c2)cc1NC(=O)[C@@H](N)CO.Cl [AVE8062, reference compound]
Cleavage by LAP (in words) [1]: effectively cleaved

COc1ccc(/C=C\c2cc(OC)c(OC)c(OC)c2)cc1OP(=O)(O)O [CA4P, combretastatin A-4 phosphate, reference compound]
BLI signal compared with baseline (significance) ([2]; CA4P 120 mg/kg ip): significantly less signal
BLI signal versus saline control (significance) ([2]; CA4P 120 mg/kg ip, p<0.05): significantly different from saline

COc1ccc(/C=C\c2cc(OC)c(OC)c(OC)c2)c(N)c1 [Compound 7, (Z)-2-(2′-amino-4′-methoxyphenyl)-1-(3,4,5-trimethoxyphenyl)ethene]
GI50 values described in words [3]: highly potent

COc1ccc(/C=C\c2cc(OC)c(OC)c(OC)c2)c(N)c1N [Compound 8, (Z)-2-(2′,3′-Diamino-4′-methoxyphenyl)-1-(3,4,5-trimethoxyphenyl)ethene]
Disruption of capillary-like network of tubules (HUVECs) [4]: significant disruption
Disruption of HUVEC tubular network on matrigel [4]: extensive disruption
GI50 values described in words [3]: highly potent

COc1ccc(/C=C\c2cc(OC)c(OC)c(OC)c2)c(N)c1N.Cl [Compound 10, (Z)-2-(2′,3′-Diamine hydrochloride-4′-methoxyphenyl)-1-(3,4,5-trimethoxyphenyl)ethene]
Disruption of capillary-like network of tubules (HUVECs) [4]: significant disruption
Disruption of HUVEC tubular network on matrigel [4]: extensive disruption
Reduction in light emission (BLI) relative to baseline ([2]; 80 mg/kg ip, 2 h post treatment, 17 min time-point): approximately 95%
Reduction in bioluminescence compared to saline control ([2]; 80 mg/kg, 2 h post treatment): greater than 95%

COc1ccc(/C=C\c2cc(OC)c(OC)c(OC)c2)c(NC(=O)[C@@H](N)CO)c1.Cl [Compound 15, (S,Z)-2-amino-3-hydroxy-N-(5-methoxy-2-(3,4,5-trimethoxystyryl)phenyl)propanamide hydrochloride]
Cleavage by LAP (in words) [1]: effectively cleaved
Specific Activity of LAP [1]: 1.2 μM/min/enzyme unit
Cytotoxicity against selected human cancer cell lines (in words) [3]: significant cytotoxicity

COc1ccc(/C=C\c2cc(OC)c(OC)c(OC)c2)c(NC(=O)CN)c1.Cl [Compound 16, (Z)-2-amino-N-(5-methoxy-2-(3,4,5-trimethoxystyryl)phenyl)acetamide hydrochloride]
Cleavage by LAP (in words) [1]: quantitative cleavage; also recorded: quantitatively cleaved
% Cleavage by LAP [1]: 100%
Cleavage rate relative to corresponding serinamide analogue [1]: 150 times
Specific Activity of LAP [1]: 180 μM/min/enzyme unit
Cytotoxicity against selected human cancer cell lines (in words) [3]: significant cytotoxicity

COc1ccc(/C=C/c2cc(OC)c(OC)c(OC)c2)c(NC(=O)CN)c1.Cl [Compound 18, (E)-2-amino-N-(5-methoxy-2-(3,4,5-trimethoxystyryl)phenyl)acetamide hydrochloride]
Cleavage by LAP (in words) [1]: quantitative cleavage; also recorded: quantitatively cleaved
% Cleavage by LAP [1]: 100%
Cleavage rate relative to corresponding serinamide analogue [1]: more than 100 times
Cytotoxicity against selected human cancer cell lines (in words) [3]: more cytotoxic than the corresponding serinamide AAPC 17

COc1ccc(/C=C\c2cc(OC)c(OC)c(OC)c2)c(NC(=O)[C@@H](N)CO)c1NC(=O)[C@@H](N)CO [Compound 22, (2S, 2'S)-N, N’-(3-methoxy-6-((Z)-3,4,5-trimethoxystyryl)-1,2-phenylene)bis(2-amino-3-hydroxypropanamide)]
Cleavage by LAP (in words) [1]: resistant to LAP mediated cleavage
Cleavage with a large amount of LAP (in words) [1]: did not result in any observable cleavage

COc1ccc(/C=C\c2cc(OC)c(OC)c(OC)c2)c(NC(=O)[C@@H](N)CO)c1NC(=O)[C@@H](N)CO.Cl.Cl [Compound 23, (2S, 2'S)-N, N’-(3-methoxy-6-((Z)-3,4,5-trimethoxystyryl)-1,2-phenylene)bis(2-amino-3-hydroxypropanamide) dihydrochloride]
Cleavage by LAP (in words) [1]: resistant to LAP mediated cleavage
Cleavage with a large amount of LAP (in words) [1]: did not result in any observable cleavage

COc1ccc(/C=C\c2cc(OC)c(OC)c(OC)c2)c(NC(=O)CN)c1NC(=O)CN.Cl.Cl [Compound 24, (Z)-N,N'-(3-methoxy-6-(3,4,5-trimethoxystyryl)-1,2-phenylene)bis(2-aminoacetamide)]
Cleavage by LAP (in words) [1]: resistant to LAP mediated cleavage
Disappearance of the prodrug on LAP treatment ([1]; LAP 0.12 units, by 25 h): greater than 95%
% Cleavage by LAP [1]: <10-90%

COc1ccc2c(c1N)CCCC=C2c1cc(OC)c(OC)c(OC)c1 [Compound 33, 1-Amino-2-methoxy-5-(3’,4’,5’-trimethoxyphenyl)-benzosuber-5-ene]
GI50 values described in words [3]: highly potent
HUVEC tubule disruption and cell rounding effect ([5]; 0.1 μM): significant tubule disruption and cell rounding effect
HUVEC tubule disruption and cell rounding effect ([5]; 1 μM): greatly enhanced
HUVEC tube disruption and cell rounding capability [5]: robust tubule disruption

COc1ccc2c(c1NC(=O)[C@@H](N)CO)CCC=C2c1cc(OC)c(OC)c(OC)c1.Cl [Compound 38, (S)-2-Amino-3-hydroxy-N-(2-methoxy-5-(3,4,5-trimethoxyphenyl)-7,8-dihydronaphthalen-1-yl)propanamide hydrochloride]
% Cleavage by LAP [1]: < 10%

COc1ccc2c(c1NC(=O)[C@@H](N)CO)CCCC=C2c1cc(OC)c(OC)c(OC)c1.Cl [Compound 39, (S)-2-Amino-3-hydroxy-N-(3-methoxy-9-(3,4,5-trimethoxyphenyl)-6,7-dihydro-5H-benzo[7]annulen-4-yl)propanamide hydrochloride]
GI50 [6]: 53800 ± 864 nM
GI50 [7]: 69400 ± 31300 nM
% Cleavage by LAP [1]: < 10%

COc1ccc2c(c1NC(=O)CN)CCC=C2c1cc(OC)c(OC)c(OC)c1.Cl [Compound 44, 2-Amino-N-(2-methoxy-5-(3,4,5-trimethoxyphenyl)-7,8-dihydronaphthalen-1-yl)acetamide hydrochloride]
% Cleavage by LAP [1]: 100%
Specific Activity of LAP [1]: 15.5 μM/min/enzyme unit
BLI signal versus saline control (significance) ([2]; 5 mg/kg ip, 4 h time point): not significantly different from saline control
BLI signal versus saline control (significance) ([2]; 15 mg/kg ip, p<0.05): significantly different from saline
BLI signal compared with baseline (significance) ([2]; 10 or 15 mg/kg ip): significantly less signal

COc1ccc2c(c1NC(=O)CN)CCCC=C2c1cc(OC)c(OC)c(OC)c1.Cl [Compound 45, 2-Amino-N-(3-methoxy-9-(3,4,5-trimethoxyphenyl)-6,7-dihydro-5H-benzo[7]annulen-4-yl)acetamide hydrochloride]
% Cleavage by LAP [1]: 100%

(Z)-2-(2'-Methoxy-4'-aminophenyl)-1-(3,4,5-trimethoxyphenyl)ethene hydrochloride [Compound 9]
GI50 [8]: 7.35 ± 3.5 nM
GI50 [6]: 26.3 ± 16.1 nM
GI50 [7]: 28.5 ± 23.2 nM
Inhibition of Colchicine Binding (% Inhibition±SD) [9]: 75±0.90%
